# Compound activity: PubChem, several laboratories
# FAS TE block: FAS thioesterase (human) inhibition; P49327; recombinant FAS-TE, OMFH fluorogenic substrate, fluorescence endpoint; inhibition, % at 15 µM; hit rate 0.67% among 360,000;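 active means compounds whose normalised, plate-corrected inhibition of enzyme fluorescence in the single-dose primary screen is 50% or more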
# HDAC3 inh: blocks human histone deacetylase 3; recombinant HDAC3, fluorogenic peptide/trypsin coupled, fluorescence; hit rate 0.15% among 320,000; inhibition, % at 8.3 µM; AID 2718; in the data active means inhibition above about 26%, passing the limit was not always enough
# Target sequence (O15379 whole entry, looked up): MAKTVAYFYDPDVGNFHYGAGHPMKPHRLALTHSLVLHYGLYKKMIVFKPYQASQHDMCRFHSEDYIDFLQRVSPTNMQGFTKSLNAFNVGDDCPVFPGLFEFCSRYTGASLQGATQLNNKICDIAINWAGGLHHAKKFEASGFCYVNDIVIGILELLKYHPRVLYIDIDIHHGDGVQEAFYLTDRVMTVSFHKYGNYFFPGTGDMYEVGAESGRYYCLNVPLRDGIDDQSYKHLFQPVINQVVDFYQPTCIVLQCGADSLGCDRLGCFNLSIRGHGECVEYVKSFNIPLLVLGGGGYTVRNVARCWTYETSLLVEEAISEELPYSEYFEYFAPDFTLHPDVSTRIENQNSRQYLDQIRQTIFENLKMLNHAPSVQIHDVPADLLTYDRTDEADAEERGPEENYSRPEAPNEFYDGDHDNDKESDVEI
# UCH37 inh: inhibitors of human deubiquitinating enzyme UCH37; Q9Y5K5; purified proteasome/UCH37, Ub-AMC cleavage fluorescence; inhibition, % (concentration not given with the values); hit rate 0.33% among 330,000; AID 588478;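 active means mean inhibition over replicate wells above about 20%, limit read from the data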
#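 Assay system: Proteasome-bound UCH37. Buffer or medium: pH 7.4 Tris-HCl (50 mM) with ovalbumin, ATP-MgCl2, DTT. Incubation: 30 min preincubation with enzyme, 25 min cleavage at room temperature. Measured by: fluorescence, ex 355 nm, em 460 nm. Read-out basis: percent inhibition. Control set: wells without proteasome as full block, compound-free enzyme plus substrate as uninhibited.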
# Rtt109 Vps75: C. albicans Rtt109 histone acetyltransferase inhibition; Q5AAJ8; purified Rtt109/Vps75, ThioGlo CoA-SH fluorescence, 4 h; inhibition, % at 34.9 µM; hit rate 0.16% among 330,000; AID 540336;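 active means inhibition of at least 50% in every replicate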
# M18AAP inhibitor: blocks P. falciparum M18 aspartyl aminopeptidase | hit rate 1.2% among 290,000 | inhibition, % at 7.35 µM | recombinant PfM18AAP, H-Glu-NHMec fluorogenic cleavage;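 active means inhibition above the campaign mean inhibition over all tested compounds plus 3 SD, cut at about 28% in these data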
# ALR inh: inhibitors of human sulfhydryl oxidase ALR. purified ALR, DTT oxidation, H2O2 HRP-luminol luminescence. inhibition, % (test concentration not listed). hit rate 3.8% among 290,000. AID 485317;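 active means mean replicate inhibition above about 79%, with every replicate also reaching it, limit read from the data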
# Numbers stand for hits; i = inactive; ? = inconclusive; nt = no result shown. Sampled rows, rich in hits. Any-hit rate of the full collection: about 4.6%.
SMILES,FAS TE block,HDAC3 inh,UCH37 inh,Rtt109 Vps75,M18AAP inhibitor,ALR inh
COc1cc(C=NNC(=O)c2ccc(O)cc2)ccc1OCC(=O)N1CC(C)OC(C)C1 (stereo unspecified),nt,nt,i,nt,nt,nt
COc1ccc(-c2nc(CS(=O)CC(=O)N3CCN(C)CC3)c(C)o2)cc1OC (stereo unspecified),i,i,i,i,i,99
Cc1ccc([N+](=O)[O-])cc1-c1ccc(C=Nn2nnnc2N)o1,nt,nt,i,nt,nt,nt
O=C(NC1CCCC1)C(c1ccc(F)cc1)N(C(=O)c1csnn1)c1ccccc1 (stereo unspecified),i,i,i,52.1,i,i
CCOc1cccc(-c2c(C(=O)NN=C(C)c3ccccn3)nnn2-c2nonc2N)c1,nt,nt,i,nt,nt,nt
COc1ccc(O)c(CNc2ccccc2F)c1,i,i,i,i,i,99
COc1cccc(NC(=O)NCCc2ccc(Cl)cc2)c1,i,?,i,i,i,i
CC(/C=C/c1ccco1)=NNC(=O)c1cc(C)[nH]n1,nt,nt,i,nt,nt,nt
COc1ccc(-c2n[nH]c(=S)n2-c2ccc3c(c2)OCCO3)cc1,i,i,i,i,30,91
O=C(NNC(=S)NC(=O)c1cccc([N+](=O)[O-])c1)c1ccc(Br)cc1,i,nt,i,i,i,95.8
Cc1cccc(NC(=S)NN=Cc2cccc([N+](=O)[O-])c2)c1,nt,nt,i,nt,nt,nt
CC(=Nc1ccc(C)cc1)c1sc2ccccc2c1O,i,i,i,i,i,i
O=C(CSCc1ccccc1Cl)N1CCN(c2ccccn2)CC1,i,i,i,i,i,99
COc1ccc(N2CCN(CC(=O)NC(C)c3ccccc3)CC2)cc1 (stereo unspecified),i,i,i,i,i,95.1
O=C(CC(=O)Nc1ccc(Cl)cc1)NN=Cc1cccc(F)c1,nt,nt,i,nt,nt,nt
Cn1c(=NNC(=O)C2CCCCC2)sc2ccccc21,nt,nt,i,nt,nt,nt
CN(C)c1ccc(/C=N/NC(=O)CCCO)cc1,i,i,nt,i,i,96
Cc1nn(-c2ccccc2)c(Cl)c1C=NNc1nc2ccccc2n1C,nt,nt,i,nt,nt,nt
COc1ccc(C(C)=NNC(=O)CNC(=O)/C=C\c2ccccc2OC)c(OC)c1,nt,nt,i,nt,nt,nt
COc1ccc(C=NN=C2SC(CC(=O)O)C(=O)N2c2ccc(O)cc2)cc1 (stereo unspecified),nt,nt,i,nt,nt,nt
CC(/C=C/c1ccccc1)=NNc1nc2c(c(=O)[nH]c(=O)n2C)n1CCO,nt,nt,i,nt,nt,nt
CN(C)c1ccc(NC2=C([N+](=O)[O-])CS(=O)(=O)C2)cc1,i,i,i,nt,i,99
CCc1ccccc1Nc1nc2ccccc2n1C,i,i,i,i,i,97.6
Nc1nnc2c(n1)CCCC2,i,i,21,?,i,i
CC(=NNC(=O)c1cccc(S(=O)(=O)N2CCCCC2)c1)c1ccc(C)o1,nt,nt,i,nt,nt,nt
SMILES,FAS TE block,HDAC3 inh,UCH37 inh,Rtt109 Vps75,M18AAP inhibitor,ALR inh
O=S(=O)(c1cccc2cccnc12)N1CCOCC1,i,i,i,i,i,i
COC(=O)C(C)Sc1nnc(Cc2cc(=O)[nH]c(=O)[nH]2)n1-c1cc(C)ccc1C (stereo unspecified),i,i,i,i,i,91
COCCn1nnnc1C(c1ccccc1)N1CCN(C)CC1 (stereo unspecified),i,i,i,i,i,i
COc1ccc(/C=N/Nc2nc3ccccc3[nH]2)cc1OC,i,i,nt,i,i,98.9
Cc1ccccc1C=N/N=C1/NC(=O)CCS1,nt,nt,i,nt,nt,nt
O=C(NC(=S)Nc1cccc(F)c1)c1cccc([N+](=O)[O-])c1,i,i,nt,nt,i,i
CC(=O)NCCc1c(C)n(Cc2ccccc2)c2ccccc12,i,i,i,i,i,99
Cc1nnc(SCC(=O)Nc2ccc(N(C)C)cc2)n(N)c1=O,i,i,i,i,i,99
Cc1c(CC(=O)O)c(=O)oc2cc(OCc3nn[nH]n3)ccc12,i,i,i,i,i,i
CCN(CC)CCC(c1ccc(N(C)C)cc1)c1c(OC)cc(OC)c2ccc(=O)oc12 (stereo unspecified),i,i,i,i,nt,99
O=C(NN=Cc1cccc(OC(=O)c2ccco2)c1)c1ccc(F)cc1,nt,nt,i,nt,nt,nt
